Measured values published in paper PMC6649664 (Cell host & microbe, 2019).

What was measured:
Format in all cases: cell-based
[1] = biological target: T1, Mrgprb2 (Mus musculus, UniProt Q3KNA1); experiment: Calcium imaging / FLIPR EC50 determination in HEK293 cells expressing Mrgprb2; conditions: HEK293 cells stably expressing Mrgprb2 and Gα15
T1 sequence (Q3KNA1 1-338): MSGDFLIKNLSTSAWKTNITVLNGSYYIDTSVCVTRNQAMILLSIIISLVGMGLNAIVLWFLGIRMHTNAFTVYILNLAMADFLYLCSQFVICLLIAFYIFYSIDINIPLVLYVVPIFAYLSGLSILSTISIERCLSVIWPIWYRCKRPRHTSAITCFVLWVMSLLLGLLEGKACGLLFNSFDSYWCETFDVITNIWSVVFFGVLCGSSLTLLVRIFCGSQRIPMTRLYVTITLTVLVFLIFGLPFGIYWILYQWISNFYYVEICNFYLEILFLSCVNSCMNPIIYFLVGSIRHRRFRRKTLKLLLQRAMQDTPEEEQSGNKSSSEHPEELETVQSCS
Procedure, shortened: (§1)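 HEK293 cells stably co-expressing Gα15 with the receptor were seeded at 4 × 10^4 cells/well and cultured overnight. After dye loading for 60 min at 37°C and 15 min recovery at RT, fluorescence was recorded on a Flexstation for 120 s. Compound, dissolved in HBSS+HEPES, was added as a 3X solution at 30 s. Response was taken as maximum minus minimum signal, averaged from duplicate wells. EC50 was fitted per trial after normalising to that trial's peak response.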

[2] = biological target: T2, MRGPRX2 (Homo sapiens, UniProt Q96LB1); experiment: Calcium imaging / FLIPR EC50 determination in HEK293 cells expressing MRGPRX2; conditions: HEK293 cells stably expressing MRGPRX2 and Gα15
T2 sequence (Q96LB1 1-330): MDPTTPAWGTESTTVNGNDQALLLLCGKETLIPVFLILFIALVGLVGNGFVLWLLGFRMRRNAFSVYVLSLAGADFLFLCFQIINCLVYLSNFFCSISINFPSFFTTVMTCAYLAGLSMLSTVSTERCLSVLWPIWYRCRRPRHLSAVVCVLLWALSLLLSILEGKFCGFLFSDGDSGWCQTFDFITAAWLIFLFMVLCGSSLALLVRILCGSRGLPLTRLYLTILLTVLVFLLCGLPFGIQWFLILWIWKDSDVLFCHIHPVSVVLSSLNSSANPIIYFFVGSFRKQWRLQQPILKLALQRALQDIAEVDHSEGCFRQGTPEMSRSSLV
Procedure, shortened: as §1

[3] = system: LAD2 human mast cells; experiment: Mast cell degranulation assay; conditions: 30 min at 37°C
Procedure, shortened: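 LAD2 cells were washed and resuspended at 0.5 × 10^6 cells/mL in 0.4% BSA-HEPES buffer, then exposed to compound for 30 min at 37°C in 5% CO2. β-Hexosaminidase was measured in supernatants and in 0.1% Triton X-100 lysates by p-nitrophenyl N-acetyl-β-D-glucosamide hydrolysis in 0.1 M sodium citrate (pH 4.5) for 90 min at 37°C. Release is expressed as percent of total content.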

Row | Substance | activation of Mrgprb2-HEK cells (Ca2+ mobilization) [1] | activation of MRGPRX2-HEK cells (Ca2+ mobilization) [2] | β-hexosaminidase release [3]
1 | autoinducer-2 [AI-2] | did not activate | did not activate | did not activate
2 | competence stimulating peptide [CSP] | activated | activated | 
